Data as given in ChEMBL document CHEMBL2040847, “Overcoming clopidogrel resistance: discovery of vicagrel as a highly potent and orally bioavailable antiplatelet agent” (J Med Chem, 2012).

Columns and labels:
[1] = system: Rattus norvegicus; assay: Antiplatelet activity in Wistar rat assessed as inhibition of ADP-induced platelet aggregation at 3 mg/kg, po measured after 2 hrs by Born's method; type: functional; set-up: scale not given: the % may be the effect or the level left
In short: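 Oral dosing at 3 mg/kg, CMC as vehicle, groups of 10 rats. At 2 h the rats were anesthetized with pentobarbital sodium and blood was drawn from the abdominal aorta. Ex vivo aggregation was induced with ADP 1.2 μM and read on an aggregometer (Born's method). Values are mean ± SD, n = 10, statistics versus vehicle.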

[2] = Toxicity in beagle dog assessed as maximum tolerated dose; type: organism-based, Canis lupus familiaris; details: in vivo
In short: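 Single-dose oral study in beagle dogs, run in a GLP laboratory. Both the no-observed-adverse-effect level and the maximal tolerated dose were determined.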

[3] = system: Rattus norvegicus; assay: Tmax in Sprague-Dawley rat assessed as clopidogrel thioacetate level at 24 umol/kg, po; type: ADME, organism-based; details: in vivo
[4] = system: Rattus norvegicus; assay: Cmax in Sprague-Dawley rat assessed as clopidogrel thioacetate level at 24 umol/kg, po; type: ADME, organism-based; set-up: dose 24 umol/kg, route oral; details: in vivo
[5] = system: Liver microsomes; assay: Drug metabolism in rat liver microsomes assessed as NADPH-dependent active metabolite glutathione adducts 4 formation at 20 uM after 30 mins by LC-MS/MS analysis; type: ADME, Microsome; details: 0.5 h
In short: (§1)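 Pooled SD rat liver microsomes (1.0 mg/mL protein) with compound 20 μM (diluted from 10 mM DMSO stock), NADPH 1.0 mM and glutathione 10 mM in 100 mM potassium phosphate pH 7.4. Incubated 30 min at 37 °C; controls lacked NADPH. Quenched with ice-cold 10% TCA and centrifuged. Supernatant analysed by LC-MS/MS (phenyl column, positive ESI), monitoring AMGS adducts at m/z 661 (SIM).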

[6] = system: Liver microsomes; assay: Drug metabolism in rat liver microsomes assessed as NADPH-dependent active metabolite glutathione adducts 2 formation at 20 uM after 30 mins by LC-MS/MS analysis; type: ADME, Microsome; details: 0.5 h; in short: as §1
[7] = system: Liver microsomes; assay: Drug metabolism in rat liver microsomes assessed as NADPH-dependent active metabolite glutathione adducts 3 formation at 20 uM after 30 mins by LC-MS/MS analysis; type: ADME, Microsome; details: 0.5 h; in short: as §1
[8] = system: Liver microsomes; assay: Drug metabolism in rat liver microsomes assessed as NADPH-dependent active metabolite glutathione adducts 1 formation at 20 uM after 30 mins by LC-MS/MS analysis; type: ADME, Microsome; details: 0.5 h; in short: as §1
[9] = system: Liver microsomes; assay: Drug metabolism in rat liver microsomes assessed as NADPH-dependent active metabolite glutathione adducts formation at 20 uM after 30 mins by LC-MS/MS analysis in presence of NADPH and GSH; type: ADME, Microsome; details: 0.5 h; in short: as §1
[10] = system: Rattus norvegicus; assay: Half life in Sprague-Dawley rat assessed as clopidogrel thioacetate level at 24 umol/kg, po; type: ADME, organism-based; details: in vivo
[11] = system: Rattus norvegicus; assay: AUC (0 to infinity) in Sprague-Dawley rat […] at 24 umol/kg, po; type: ADME, organism-based, Plasma; set-up: dose 24 umol/kg, route oral, time infinity; details: in vivo
[12] = system: Mus musculus; assay: Toxicity in mouse assessed as mortality at 5000 mg/kg, po measured after 14 days; type: organism-based; set-up: dose 5000 mg/kg, route oral; details: in vivo, 336 h
In short: (§2)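 Single-dose study in a GLP laboratory. Deaths were recorded, and the liver and other organs were assessed for injury or adverse effects.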

[13] = system: Mus musculus; assay: Toxicity in mouse assessed as liver injury at 5000 mg/kg, po measured after 14 days; type: organism-based; set-up: dose 5000 mg/kg, route oral; details: in vivo, 336 h; in short: as §2
[14] = system: Mus musculus; assay: Toxicity in mouse assessed as tissue injury at 5000 mg/kg, po measured after 14 days; type: organism-based; set-up: dose 5000 mg/kg, route oral; details: in vivo, 336 h; in short: as §2
[15] = Toxicity in beagle dog assessed as no-observed adverse effect level; type: organism-based, Canis lupus familiaris; details: in vivo

CCCC(=O)Oc1cc2c(s1)CCN([C@H](C(=O)OC)c1ccccc1Cl)C2
Activity [1]: 52.8%

COC(=O)[C@H](c1ccccc1Cl)N1CCc2sc(OC(=O)OC(C)C)cc2C1
Activity [1]: 50.2%

COC(=O)[C@H](c1ccccc1Cl)N1CCc2sc(OC(=O)N3CCCC3)cc2C1
Activity [1]: 80.9%

COC(=O)[C@H](c1ccccc1Cl)N1CCc2sc(OC(=O)N(C)C)cc2C1
Activity [1]: 67.7%

COC(=O)[C@H](c1ccccc1Cl)N1CCc2sc(OC(=O)/C=C/c3ccccc3)cc2C1
Activity [1]: 84.7%

COC(=O)[C@H](c1ccccc1Cl)N1CCc2sc(OC(=O)COc3ccccc3)cc2C1
Activity [1]: 75.4%

COC(=O)[C@H](c1ccccc1Cl)N1CCc2sc(OC(=O)c3ccccc3OC(C)=O)cc2C1
Activity [1]: 77.9%

CC(=O)Oc1cc2c(s1)CCN(C(C(=O)C1CC1)c1ccccc1F)C2 (stereo not given) [PRASUGREL]
Activity [1]: 32.1%

COC(=O)[C@H](c1ccccc1Cl)N1CCc2sc(OC(=O)c3ccc([N+](=O)[O-])cc3)cc2C1
Activity [1]: 75.6%

COC(=O)[C@@H](c1ccccc1Cl)N1CCc2sc(OC(C)=O)cc2C1
Activity [1]: 68.4%

COC(=O)[C@H](c1ccccc1Cl)N1CCc2sc(OC(=O)OCc3ccccc3)cc2C1
Activity [1]: 72.2%

COC(=O)[C@H](c1ccccc1Cl)N1CCc2sc(OC(=O)OCC(C)C)cc2C1
Activity [1]: 65.6%

COC(=O)[C@H](c1ccccc1Cl)N1CCC2SC(=O)C=C2C1 (stereo not given in full) [CLOPIDOGREL THIOLACTONE]
Activity [1]: 48.6%

COC(=O)[C@H](c1ccccc1Cl)N1CCc2sc(OC(=O)C(C)(C)C)cc2C1
Activity [1]: 63.4%

COC(=O)[C@H](c1ccccc1Cl)N1CCc2sc(OC(=O)c3ccccc3)cc2C1
Activity [1]: 60.1%

CCC(C)(C)C(=O)Oc1cc2c(s1)CCN([C@H](C(=O)OC)c1ccccc1Cl)C2
Activity [1]: 70%

COC(=O)C(c1ccccc1Cl)N1CCc2sc(OC(C)=O)cc2C1 (racemic)
Activity [1]: 63.7%

CCC(=O)Oc1cc2c(s1)CCN([C@H](C(=O)OC)c1ccccc1Cl)C2
Activity [1]: 46.7%

COC(=O)[C@H](c1ccccc1Cl)N1CCc2sc(OC(=O)Cc3ccccc3)cc2C1
Activity [1]: 53.8%

COC(=O)Oc1cc2c(s1)CCN([C@H](C(=O)OC)c1ccccc1Cl)C2
Activity [1]: 38.6%

COC(=O)[C@H](c1ccccc1)N1CCc2sc(OC(C)=O)cc2C1
Activity [1]: 81.1%

COC(=O)[C@H](c1ccccc1Cl)N1CCc2sc(OC(C)=O)cc2C1 [SUMECIGREL]
MTD [2]: > 2000 mg/kg | Tmax [3]: 1.17 h | Cmax [4]: 67.2 ng/mL | Drug metabolism [5]: Active | Drug metabolism [6]: Active | Drug metabolism [7]: Active | Drug metabolism [8]: Active | Drug metabolism [9]: Active | Activity [1]: 34.6% | t1/2 [10]: 2.19 h | AUC [11]: 211 ng·h/mL | Activity [12]: Non-toxic | Activity [13]: Toxic | Activity [14]: Non-toxic | NOAEL [15]: 300 mg/kg

COC(=O)[C@H](c1ccccc1Cl)N1CCc2sc(OC(=O)c3ccc(OC)cc3)cc2C1
Activity [1]: 82.6%

COC(=O)[C@H](c1ccccc1Cl)N1CCc2sccc2C1.O=S(=O)(O)O [CLOPIDOGREL BISULFATE]
Activity [1]: 73.7%

CCOC(=O)Oc1cc2c(s1)CCN([C@H](C(=O)OC)c1ccccc1Cl)C2
Activity [1]: 53%

COC(=O)[C@H](c1ccccc1Cl)N1CCc2sc(OC(=O)c3cccnc3)cc2C1
Activity [1]: 45.1%

COC(=O)[C@H](c1ccccc1Cl)N1CCc2sccc2C1 [CLOPIDOGREL]
Tmax [3]: 0.583 h | Cmax [4]: 6.93 ng/mL | Drug metabolism [5]: Active | Drug metabolism [6]: Active | Drug metabolism [7]: Active | Drug metabolism [8]: Active | Drug metabolism [9]: Active | t1/2 [10]: 2.48 h | AUC [11]: 32.2 ng·h/mL

COC(=O)[C@H](c1ccccc1F)N1CCc2sc(OC(C)=O)cc2C1
Activity [1]: 62.9%
